The list is not random: actives were taken first. Their share in the collection is about 5.2%.
HCV NS3 hel inh: blocks Hepatitis C virus NS3 helicase unwinding; NS3 helicase DNA unwinding, Cy5 molecular beacon fluorescence; inhibition, % at 10.9 µM; hit rate 0.56% among 290,000;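 active = inhibition above the mean of all tested compounds plus 3 SD, set per campaign, cut at about 35% in these data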;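 note: 0% = DMSO wells and 100% = thioflavine S control wells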
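Assay system – hepatitis C virus NS3 helicase domain fragment enzyme · Buffer or medium – MOPS pH 6.5, MgCl2, DTT, Tween20, BSA · Reagent – Cy5/quencher beacon DNA duplex and ATP to start · Compound – single 10.9 µM dose · Timing – 1 h at 25 °C · Technique – Cy5 beacon fluorescence read at start and 1 h · Measure – % inhibition of unwinding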
EBNA-1 inhibitor: blocks EBNA-1 binding to DNA; AID 1950; EBNA-1 DNA binding, fluorescence polarization; hit rate 0.34% among 300,000; inhibition, % at 14.8 µM; in the data active = inhibition above about 28%
ZTA DNA inh: ZTA (EBV) inhibition in EBNA-1 counter-screen. P03206. ZTA-DNA binding, fluorescence polarization. inhibition, % at 11 µM. hit rate 0.15% among 320,000; in the data active = inhibition above about 33%
Target sequence (P03206 whole entry, looked up): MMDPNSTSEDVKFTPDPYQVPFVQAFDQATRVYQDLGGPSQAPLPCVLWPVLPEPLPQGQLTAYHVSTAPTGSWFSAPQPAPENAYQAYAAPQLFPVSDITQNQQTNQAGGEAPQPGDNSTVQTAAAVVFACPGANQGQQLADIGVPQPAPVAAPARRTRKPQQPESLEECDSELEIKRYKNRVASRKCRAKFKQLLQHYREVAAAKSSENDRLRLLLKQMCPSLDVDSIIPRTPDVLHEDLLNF
HCV core dimer: blocks dimerization of HCV core protein. TR-FRET GST/Flag-core106 dimerization, 1536-well. inhibition, % at 5 µM. hit rate 0.33% among 300,000;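 active = inhibition above the mean of all tested compounds plus 3 SD, set per screening campaign, cut at about 45% in these data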
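Assay system: tagged HCV core106 pair (GST and Flag); medium: KF-containing HEPES buffer, pH 7.45, DTT, CHAPS, BSA; also added: Eu donor and XL665 acceptor anti-tag antibodies; dosing: 5 µM single dose; timing: compound-protein-antibody incubation 4 h at 22.5 °C; signal: TR-FRET 671 and 617 nm emission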
PfM18AAP inh: blocks P. falciparum M18 aspartyl aminopeptidase; recombinant PfM18AAP, H-Glu-NHMec fluorogenic cleavage; inhibition, % at 7.35 µM; hit rate 1.2% among 290,000;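 active = inhibition above the campaign mean inhibition over all tested compounds plus 3 SD, cut at about 28% in these data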;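 note: 0% = plate median of test compound wells and 100% = 2 mM ZnCl2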
ALR inh: blocks human ALR sulfhydryl oxidase activity; purified ALR, DTT oxidation, H2O2 HRP-luminol luminescence; AID 485317; inhibition, % (concentration not given with the values); hit rate 3.8% among 290,000; P55789;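 active = mean replicate inhibition above about 79%, with every replicate also reaching it, limit read from the data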
Target sequence (P55789 whole entry, looked up): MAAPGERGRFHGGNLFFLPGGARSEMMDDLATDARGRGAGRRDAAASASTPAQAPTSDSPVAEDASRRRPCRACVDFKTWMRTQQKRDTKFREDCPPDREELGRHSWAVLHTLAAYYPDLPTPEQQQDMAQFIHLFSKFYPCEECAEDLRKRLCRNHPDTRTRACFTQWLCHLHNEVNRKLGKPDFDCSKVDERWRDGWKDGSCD
* marks the source's active call; other numbers are inactive results; · = no result given.

SMILES	HCV NS3 hel inh	EBNA-1 inhibitor	ZTA DNA inh	HCV core dimer	PfM18AAP inh	ALR inh
O=C(N/N=C\c1ccc(-c2ccc([N+](=O)[O-])cc2)o1)c1ccc2c(c1)OCO2	-2.8	-3.5	6.7	3.7	-3.4	6.1
COC(=O)Cn1c(=NC(=O)c2ccc(Cl)s2)sc2cc(C)ccc21	13.7	-5.0	11.2	-173.5	2.1	-3.1
CC(=O)Nc1cccc(OCC(O)Cn2cnc3ccccc32)c1 (stereo not drawn)	-8.3	-3.6	0.7	-3.7	-0.1	99.6*
O=C(CN1C(=O)COc2ccc(S(=O)(=O)N3CCCC3)cc21)NCc1ccccn1	6.5	5.5	2.1	1.2	-10.7	0.9
COc1cc(/C=N/NC(=O)CCN2CCN(c3ccccc3)CC2)cc(OC)c1OC	-0.5	-7.8	-3.5	-1.5	1.7	92.7*
CSc1ccc(/C=C/C(=O)c2c(O)cc(C)oc2=O)cc1	4.5	-1.1	9.8	31.9	3.1	97.6*
Cc1cc(C)cc(NC(=O)c2cc(C)nc3ccccc23)c1	4.0	6.3	4.6	-0.2	-10.8	-14.8
CCn1c(SCC(=O)c2ccccc2)nnc1-c1ccoc1C	-2.5	2.9	-1.8	-0.3	2.9	84.1*
O=c1[nH]ncc(NCCCO)c1Cl	4.5	-10.1	-11.1	11.8	-3.5	0.3
Cc1ccc(NC2=C(Cl)C(=O)OC2OC(=O)c2ccc(C)cc2)cc1 (stereo not drawn)	-4.7	0.5	-1.6	4.8	-13.5	9.2
C=C(C)CN=c1scc(C)n1/N=C/c1ccco1	4.2	-0.8	-3.9	-17.2	4.8	99.1*
Cc1cccc(C)c1NC(=O)CN(C)C(=O)COc1cccc2c1OC(C)(C)C2	·	-5.1	-19.9	-8.5	·	-2.8
CCN(CC)S(=O)(=O)c1ccc(C(=O)Nc2nnc(COC)o2)cc1	2.1	4.4	8.5	-3.5	-4.5	9.4
CC1CCN(S(=O)(=O)N2CCN(C(=O)c3ccc4c(c3)OCO4)CC2)CC1	8.6	9.1	-1.8	9.4	-2.0	33.1
Cc1ccc(NS(=O)(=O)c2ccc(NC(=O)c3ccc(-c4ccccc4)cc3)cc2)c(C)c1	1.1	24.4	21.9	46.4*	0.8	3.5
Cc1ccc2[nH]c(C)c(/C=C/c3cc[n+](C)cc3)c2c1	-22.8	·	·	·	7.3	99.3*
Cc1ccc(C)c(N2CCN(S(=O)(=O)c3ccc4[nH]c(=O)ccc4c3)CC2)c1	-6.3	7.0	-1.1	46.0*	-4.2	·
COc1cc(/C=N/NC(=O)c2cccc(NC(=O)c3ccccc3)c2)ccc1O	2.9	5.1	4.0	-8.7	4.0	98.2*
COC(=O)Cn1c(=NC(=O)c2ccc([N+](=O)[O-])s2)sc2cc(Br)ccc21	11.5	-5.3	-5.8	12.9	4.1	98.0*
OCCNc1nc(N2CCN(c3ccccc3)CC2)nc2ccccc12	-3.1	10.7	-3.2	2.3	5.0	98.0*
CCc1cc(C(=O)N2CCN(S(=O)(=O)c3ccccc3F)CC2)sc1C	·	·	-19.1	·	·	-2.1
CCCCSc1nc2ccc(Nc3nc(N4CCOCC4)nc(N4CCOCC4)n3)cc2s1	-1.7	2.9	20.7	-12.0	4.0	89.9*
CCSc1nc2c(c(-c3ccc(C)o3)c1C#N)CCCC2	-0.4	3.6	9.3	16.5	-0.8	82.7*
CC(C)C(c1nnnn1C1CCCC1)N1CCCc2ccccc21 (stereo not drawn)	7.8	-6.0	-3.1	3.6	6.1	25.2
Cc1cc(NS(=O)(=O)c2ccc(NC(=O)/C=C/c3c(F)cccc3Cl)cc2)no1	-13.8	-1.7	11.5	21.4	4.5	63.5
SMILES	HCV NS3 hel inh	EBNA-1 inhibitor	ZTA DNA inh	HCV core dimer	PfM18AAP inh	ALR inh
O=C(c1cc(O)c(O)c([N+](=O)[O-])c1)c1ccccc1F	·	5.0	9.1	7.8	·	97.5*
CCCc1cc(=O)[nH]c(SCC(=O)N(CC)c2c(N)n(Cc3ccccc3)c(=O)[nH]c2=O)n1	·	8.0	-13.0	-4.5	·	·
O=C(CSCC(=O)Nc1nccs1)Nc1ccccc1	-2.6	3.0	5.4	-2.0	7.7	98.9*
CNC(=O)c1c(NC(=O)c2cccc(C)c2)sc2c1CCC2	-6.6	-14.6	-10.0	2.2	10.8	95.2*
COc1ccc(NC(=O)c2ccccc2NS(C)(=O)=O)cc1OC	0.5	-6.0	7.0	-0.7	-4.3	-28.7
O=C(c1ccc(CS(=O)Cc2ccc(Cl)cc2)o1)N1CCN(c2ccccc2)CC1 (stereo not drawn)	-8.9	7.7	0.9	12.6	2.9	93.1*
NN(Cc1ccccc1)C(=S)Nc1ccc(Cl)c(Cl)c1	-18.5	-8.3	-13.7	-0.4	29.8*	5.2
CN1C(=O)/C(=C/c2ccc(C(=O)Nc3ccc(O)cc3C(=O)O)cc2)SC1=S	-10.1	-7.6	7.6	17.5	5.2	97.4*
S=C(NCCNC(=S)Nc1ccccc1)Nc1ccccc1	8.7	1.9	-5.3	-17.4	5.5	-11.8
CCOC(=O)N1CCN(C2CCCN(C(=O)c3cccc(N(C)C)c3)C2)CC1 (stereo not drawn)	-4.4	-1.1	0.8	-4.0	-8.2	7.6
CCOC(=O)N1CCN(CC(=O)Nc2nc3ccc(OC)cc3s2)CC1	7.9	-5.1	-20.6	2.2	9.6	-40.8
COc1ccccc1C(=O)NCCC(=O)N(C)CC(=O)Nc1ccc(N2CCOCC2)cc1	·	-6.5	-26.7	3.0	·	98.7*
Cc1scc(-c2n[nH]c(=S)n2Cc2ccccc2)c1C	17.0	-10.7	1.7	-2.4	32.5*	4.4
Cc1ccc(C)c(OCC(=O)N2CCN(c3ncccn3)CC2)c1	·	·	3.7	·	·	1.4
O=C1C=C(Nc2ccc(Cl)cc2)CC(c2ccco2)C1 (stereo not drawn)	9.1	3.5	-10.2	9.2	10.1	-14.4
COc1cccc(CNC(=O)c2cc3c(cc2Cl)N2CCCCCC2=NS3(=O)=O)c1	·	0.0	-12.0	1.0	·	-2.2
CSc1nsc2nc(=O)c(/C=C3\C(C)=Nc4ccc(C)cc43)c(N)n12	31.7	1.5	7.7	5.2	2.4	18.8
CCOC(=S)SCC(=O)Nc1nccs1	-2.3	3.3	10.5	0.6	2.8	87.6*
COc1ccc(CC(=O)Nc2nc3ccc(F)cc3s2)cc1S(=O)(=O)N1CCOCC1	-4.3	7.2	17.2	3.6	-7.2	98.7*
Cn1c(=N)n(CC(=O)c2ccc(Cl)c(Cl)c2)c2ccccc21	-55.4	-11.9	-14.6	1.8	-12.4	-1.1
CC(C)CC1NC(=O)N(CC(=O)Nc2cc(S(=O)(=O)N3CCOCC3)ccc2Cl)C1=O (stereo not drawn)	·	·	·	·	·	3.2
CC(C)(C)NC(=O)Nc1ccc(F)c(Cl)c1	3.8	-7.9	-30.0	3.5	1.4	-7.9
Cc1ncc(CO)c(CNc2ccc(-c3nc4ccccc4[nH]3)cc2)c1O	-3.2	·	·	·	16.7	98.3*

From PubChem
